Measured values from ChEMBL document CHEMBL3108759, “Scaffold ranking and positional scanning utilized in the discovery of nAChR-selective compounds suitable for optimization studies” (J Med Chem, 2013).
Active and inactive are the calls of the source. No cut-off for these calls is given here.

Key:
[1] = target: Neuronal acetylcholine receptor; alpha3/beta4 (Rattus norvegicus, UniProt P04757+P12392); assay: Displacement of [3H]epibatidine from rat alpha3beta4 nAChR transfected in HEK293 cells after 2 hrs by beta-plate counting analysis; type: cell-based
Neuronal acetylcholine receptor; alpha3/beta4, sequence (P04757 whole entry): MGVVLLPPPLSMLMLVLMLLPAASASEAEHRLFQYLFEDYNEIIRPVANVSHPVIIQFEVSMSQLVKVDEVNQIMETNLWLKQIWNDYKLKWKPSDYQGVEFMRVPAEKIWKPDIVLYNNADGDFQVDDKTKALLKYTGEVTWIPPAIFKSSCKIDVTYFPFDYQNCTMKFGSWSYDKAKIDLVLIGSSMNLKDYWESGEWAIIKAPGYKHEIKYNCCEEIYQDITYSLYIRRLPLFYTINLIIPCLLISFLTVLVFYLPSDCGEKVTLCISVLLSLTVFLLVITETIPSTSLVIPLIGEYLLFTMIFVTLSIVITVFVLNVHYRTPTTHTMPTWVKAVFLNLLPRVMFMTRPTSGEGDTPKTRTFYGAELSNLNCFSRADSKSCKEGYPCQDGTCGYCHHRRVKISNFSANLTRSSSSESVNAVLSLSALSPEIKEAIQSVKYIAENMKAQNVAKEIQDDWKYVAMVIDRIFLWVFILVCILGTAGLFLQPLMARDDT
Neuronal acetylcholine receptor; alpha3/beta4, sequence (P12392 whole entry): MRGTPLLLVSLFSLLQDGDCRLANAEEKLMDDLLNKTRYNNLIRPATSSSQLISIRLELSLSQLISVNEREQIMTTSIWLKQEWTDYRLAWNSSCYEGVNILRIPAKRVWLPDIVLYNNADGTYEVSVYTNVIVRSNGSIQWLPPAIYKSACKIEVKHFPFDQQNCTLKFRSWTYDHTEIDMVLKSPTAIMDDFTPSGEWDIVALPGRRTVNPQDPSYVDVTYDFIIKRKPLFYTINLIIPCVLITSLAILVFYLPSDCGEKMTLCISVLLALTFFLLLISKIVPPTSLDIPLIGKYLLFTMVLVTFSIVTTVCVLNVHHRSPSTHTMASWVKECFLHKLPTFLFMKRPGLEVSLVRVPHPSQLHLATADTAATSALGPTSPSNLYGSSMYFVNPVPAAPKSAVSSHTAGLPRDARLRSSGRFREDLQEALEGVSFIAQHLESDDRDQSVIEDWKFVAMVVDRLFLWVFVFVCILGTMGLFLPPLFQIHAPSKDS
Outline: (§1)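 Cell lines KXα3β4R2 and KXα4β2R2 (rat receptors) were used. Membranes were prepared by homogenizing cells in 50 mM Tris pH 7.4 and centrifuging twice at 20000g. They were incubated 2 h at room temperature with 0.3 nM [3H]epibatidine plus test sample, then filtered on PEI-soaked glass fiber and counted. Nonspecific binding was defined by 1 µM AT-1001 or 0.1 µM epibatidine. Ki was obtained by Cheng–Prusoff; runs were in triplicate, at least twice.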

[2] = target: T1, Neuronal acetylcholine receptor; alpha4/beta2 (Rattus norvegicus, UniProt P09483+P12390); assay: Displacement of [3H]epibatidine from rat alpha4beta2 nAChR transfected in HEK293 cells after 2 hrs by beta-plate counting analysis; type: cell-based; outline: as §1
T1 sequence (P09483 whole entry): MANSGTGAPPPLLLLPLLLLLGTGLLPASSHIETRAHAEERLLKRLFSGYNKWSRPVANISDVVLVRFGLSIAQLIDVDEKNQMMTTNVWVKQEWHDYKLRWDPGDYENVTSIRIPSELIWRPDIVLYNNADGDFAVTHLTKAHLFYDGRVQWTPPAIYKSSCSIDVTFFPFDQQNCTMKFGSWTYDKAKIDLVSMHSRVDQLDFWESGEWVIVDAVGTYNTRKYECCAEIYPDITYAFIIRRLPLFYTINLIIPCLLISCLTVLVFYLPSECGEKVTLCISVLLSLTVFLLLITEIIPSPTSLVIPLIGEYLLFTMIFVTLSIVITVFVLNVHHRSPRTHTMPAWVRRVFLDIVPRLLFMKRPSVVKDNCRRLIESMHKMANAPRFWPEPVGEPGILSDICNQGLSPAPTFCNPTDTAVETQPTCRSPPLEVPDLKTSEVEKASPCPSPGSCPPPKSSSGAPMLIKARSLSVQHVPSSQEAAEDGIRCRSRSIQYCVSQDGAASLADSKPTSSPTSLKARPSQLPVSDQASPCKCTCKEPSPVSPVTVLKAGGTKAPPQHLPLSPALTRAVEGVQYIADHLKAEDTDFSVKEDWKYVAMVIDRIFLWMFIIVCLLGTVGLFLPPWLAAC
T1 sequence (P12390 whole entry): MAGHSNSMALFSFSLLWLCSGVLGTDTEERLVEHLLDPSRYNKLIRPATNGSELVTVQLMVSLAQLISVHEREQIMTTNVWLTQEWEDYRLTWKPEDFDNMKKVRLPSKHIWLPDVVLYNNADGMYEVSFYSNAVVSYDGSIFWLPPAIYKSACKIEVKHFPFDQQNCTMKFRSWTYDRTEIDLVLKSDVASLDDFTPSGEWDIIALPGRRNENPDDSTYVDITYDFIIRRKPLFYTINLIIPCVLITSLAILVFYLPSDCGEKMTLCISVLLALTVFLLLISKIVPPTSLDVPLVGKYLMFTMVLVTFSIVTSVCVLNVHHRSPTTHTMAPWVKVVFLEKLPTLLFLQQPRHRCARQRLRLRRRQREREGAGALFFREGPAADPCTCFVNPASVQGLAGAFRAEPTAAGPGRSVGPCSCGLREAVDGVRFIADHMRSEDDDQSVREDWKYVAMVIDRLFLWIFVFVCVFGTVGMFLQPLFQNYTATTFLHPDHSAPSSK

HEK293 = assay: Selectivity ratio for rat alpha3beta4 nAChR transfected in HEK293 cells to rat alpha4beta2 nAChR transfected in HEK293 cells; type: cell-based
Rattus norvegicus = species on record: Rattus norvegicus; assay: Selectivity ratio of Ki for rat alpha3beta4 nAChR to Ki for rat alpha4beta2 nAChR
Outline: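 Selectivity was calculated from [3H]epibatidine-binding Ki values as (Ki α3β4 − Ki α4β2)/Ki α4β2.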

[3] = target: T1, Neuronal acetylcholine receptor; alpha4/beta2; assay: Antagonist activity at rat alpha4beta2 nAChR transfected in HEK293 cells after 10 mins by fluorescence assay in presence of nicotine; type: cell-based
Outline: (§2)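 Transfected HEK cells were seeded at 4000/well the day before and loaded with blue membrane-potential dye in HBSS/20 mM HEPES pH 7.4 at 37 °C for 20 min. […] Fluorescence (ex 530, em 550–580) was recorded every 3 s for 120 s on a FlexStation.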

[4] = target: T2, Neuronal acetylcholine receptor; alpha4/beta2 (Rattus norvegicus) (UniProt P09483+P12390); assay: Noncompetitive inhibition of nicotine-induced rat alpha4beta2 nAChR transfected in HEK293 cells assessed as stimulation of membrane potential at 3 uM after 10 mins by fluorescence assay; type: cell-based; design: scale not given: the % may be the effect or the level left; outline: as §2
[5] = target: T2, Neuronal acetylcholine receptor; alpha4/beta2 (Rattus norvegicus); assay: Agonist activity at rat alpha4beta2 nAChR transfected in HEK293 cells assessed as change in membrane potential measured every 3 secs for 120 secs by fluorescence assay; type: cell-based
Outline: (§3)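 Membrane potential read with blue potentiometric dye on a FlexStation. Transfected HEK cells were seeded at 4000/well one day ahead, washed, then loaded with dye in HBSS containing 20 mM HEPES, pH 7.4, for 30 min at 37 °C. Compound was then dispensed automatically and fluorescence (ex 530, em 550–580) recorded every 3 s for 120 s.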

[6] = target: T2, Neuronal acetylcholine receptor; alpha4/beta2 (Rattus norvegicus); assay: Inverse agonist activity at nicotine-induced rat alpha4beta2 nAChR activation transfected in HEK293 cells; type: cell-based
[7] = target: T2, Neuronal acetylcholine receptor; alpha4/beta2 (Rattus norvegicus); assay: Noncompetitive inhibition of nicotine-induced rat alpha4beta2 nAChR transfected in HEK293 cells assessed as stimulation of membrane potential after 10 mins by fluorescence assay; type: cell-based; outline: as §2
[8] = target: T2, Neuronal acetylcholine receptor; alpha4/beta2 (Rattus norvegicus); assay: Noncompetitive inhibition of nicotine-induced rat alpha4beta2 nAChR transfected in HEK293 cells assessed as stimulation of membrane potential at 1 uM after 10 mins by fluorescence assay; type: cell-based; design: scale not given: the % may be the effect or the level left; outline: as §2
[9] = target: Nicotinic acetylcholine receptor alpha3/beta4/alpha5 (Homo sapiens, UniProt P30532+P30926+P32297); assay: Binding affinity to alpha3beta4alpha5 nAChR (unknown origin); type: protein-complex assay
Nicotinic acetylcholine receptor alpha3/beta4/alpha5, sequence (P30926 whole entry): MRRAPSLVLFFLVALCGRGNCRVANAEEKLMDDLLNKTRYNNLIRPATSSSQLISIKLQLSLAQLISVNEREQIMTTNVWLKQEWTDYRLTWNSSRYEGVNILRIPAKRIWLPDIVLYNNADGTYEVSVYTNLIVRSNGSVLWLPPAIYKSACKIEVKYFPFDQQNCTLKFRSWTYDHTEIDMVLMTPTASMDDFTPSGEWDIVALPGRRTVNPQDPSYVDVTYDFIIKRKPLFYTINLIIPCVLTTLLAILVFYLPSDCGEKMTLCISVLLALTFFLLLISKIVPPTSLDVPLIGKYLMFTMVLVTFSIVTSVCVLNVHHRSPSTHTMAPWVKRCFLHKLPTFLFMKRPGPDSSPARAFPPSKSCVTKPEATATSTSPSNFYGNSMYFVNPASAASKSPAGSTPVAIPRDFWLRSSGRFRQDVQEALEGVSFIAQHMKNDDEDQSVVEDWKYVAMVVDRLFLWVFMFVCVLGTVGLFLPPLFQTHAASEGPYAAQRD
Nicotinic acetylcholine receptor alpha3/beta4/alpha5, sequence (P32297 whole entry): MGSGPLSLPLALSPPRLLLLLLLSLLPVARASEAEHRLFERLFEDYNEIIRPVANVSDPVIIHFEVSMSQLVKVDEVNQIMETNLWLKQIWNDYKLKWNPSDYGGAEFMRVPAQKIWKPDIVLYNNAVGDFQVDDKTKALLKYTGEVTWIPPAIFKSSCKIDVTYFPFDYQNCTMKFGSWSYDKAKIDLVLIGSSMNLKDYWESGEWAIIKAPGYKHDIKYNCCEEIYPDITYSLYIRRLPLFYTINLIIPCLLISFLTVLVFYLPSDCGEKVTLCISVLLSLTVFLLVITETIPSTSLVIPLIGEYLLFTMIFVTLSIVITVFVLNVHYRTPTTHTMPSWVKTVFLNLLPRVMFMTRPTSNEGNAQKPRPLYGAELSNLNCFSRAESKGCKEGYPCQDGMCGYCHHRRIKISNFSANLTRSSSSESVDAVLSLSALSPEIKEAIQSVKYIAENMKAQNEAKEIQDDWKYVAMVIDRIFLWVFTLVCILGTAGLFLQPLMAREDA
Nicotinic acetylcholine receptor alpha3/beta4/alpha5, sequence (P30532 whole entry): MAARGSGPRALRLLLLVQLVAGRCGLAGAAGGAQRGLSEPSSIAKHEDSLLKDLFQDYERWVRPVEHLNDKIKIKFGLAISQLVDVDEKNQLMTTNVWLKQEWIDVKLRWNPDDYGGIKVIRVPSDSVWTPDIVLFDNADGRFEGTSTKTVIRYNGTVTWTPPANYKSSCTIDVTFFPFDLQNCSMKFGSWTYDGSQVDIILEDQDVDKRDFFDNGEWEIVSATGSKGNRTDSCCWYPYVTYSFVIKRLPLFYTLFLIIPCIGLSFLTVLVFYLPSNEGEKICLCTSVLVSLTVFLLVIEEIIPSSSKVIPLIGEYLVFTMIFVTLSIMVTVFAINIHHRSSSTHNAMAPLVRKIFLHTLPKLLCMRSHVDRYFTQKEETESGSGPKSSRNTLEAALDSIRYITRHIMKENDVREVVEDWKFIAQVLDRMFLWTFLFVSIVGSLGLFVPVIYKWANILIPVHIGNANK

[10] = target: T3, Neuronal acetylcholine receptor; alpha3/beta4 (Rattus norvegicus) (UniProt P04757+P12392); assay: Agonist activity at rat alpha3beta4 nAChR transfected in HEK293 cells assessed as change in membrane potential measured every 3 secs for 120 secs by fluorescence assay; type: cell-based; outline: as §3
[11] = target: T2, Neuronal acetylcholine receptor; alpha4/beta2 (Rattus norvegicus); assay: Noncompetitive inhibition of nicotine-induced rat alpha4beta2 nAChR transfected in HEK293 cells assessed as stimulation of membrane potential at 0.3 uM after 10 mins by fluorescence assay; type: cell-based; design: scale not given: the % may be the effect or the level left; outline: as §2
[12] = target: T3, Neuronal acetylcholine receptor; alpha3/beta4 (Rattus norvegicus); assay: Antagonist activity at rat alpha3beta4 nAChR transfected in HEK293 cells assessed as inhibition of nicotine-induced membrane potential stimulation at 10 uM after 10 mins by fluorescence assay; type: cell-based; outline: as §2

For N=C1N(CCCC[C@H]2CN=C(N)N2CCc2ccc(Cl)c(Cl)c2)C[C@@H](Cc2ccc3ccccc3c2)N1CCc1ccc(Cl)c(Cl)c1, the Ki [1] was 347 µM and the Ki [2] was 47.5 µM.

Work on CC(C)CCCN1C(=N)NC[C@@H]1CCCCN1C[C@@H](CC2CCCCC2)N(CC2CCC(C(C)(C)C)CC2)C1=N (some centres undefined) yielded a Selectivity ratio (HEK293) of 21.2.

In the case of CC(C)CCCN1C(=N)NC[C@@H]1CCCCN1C[C@@H](Cc2ccccc2)N(CCc2cccc(Br)c2)C1=N, the Selectivity ratio (HEK293) is reported as 17.5, the Ki [1] is reported as 47.8 µM and the Ki [2] is reported as 2.6 µM.

For CCCCCCCN1C(=N)NC[C@@H]1CCCCN1C[C@@H](CC2CCCCC2)N(CC2CCC(C(C)(C)C)CC2)C1=N (some centres undefined), the Selectivity ratio (HEK293) was 13.2.

Compound CC(C)CCCN1C(N)=NC[C@@H]1CCCCN1C[C@@H](Cc2ccccc2)N(CC2CCC(C(C)(C)C)CC2)C1=N (some centres undefined) has a Ki [1] of 68.4 µM and a Ki [2] of 2.3 µM.

For CC(C)(C)C1CCC(CN2C(=N)N(CCCC[C@H]3CNC(=N)N3CCc3cccnc3)C[C@H]2CC2CCCCC2)CC1 (some centres undefined), the Ratio Ki (Rattus norvegicus) was 176.

CC(C)(C)C1CCC(CN2CCN(CCCC[C@H]3CNC(=N)N3CCc3cccnc3)C2=N)CC1 (some centres undefined) gave a Ratio Ki (Rattus norvegicus) of 64.

CCCCCCCN1C(=N)NC[C@@H]1CCCCN1C[C@@H](Cc2ccccc2)N(CC2CCC(C(C)(C)C)CC2)C1=N (some centres undefined) showed a Selectivity ratio (HEK293) of 19.3.

Compound N=C1NC[C@H](CCCCN2C[C@@H](Cc3ccccc3)N(CCc3cccc(Br)c3)C2=N)N1CCc1cccc(F)c1 has a Selectivity ratio (HEK293) of 10.1.

Compound CC(C)(C)C1CCC(CN2CCN(CCCC[C@H]3CN=C(N)N3CCc3cccnc3)C2=N)CC1 (some centres undefined) has a Ki [1] of 27.6 µM, an IC50 [3] of 2.82 µM and a Ki [2] of 0.433 µM.

With N=C1N(CCCC[C@H]2CN=C(N)N2CCc2cccc(F)c2)C[C@@H](CC2CCCCC2)N1CCc1cccc(Br)c1 the Ki [1] was 20.1 µM and the Ki [2] was 3.5 µM.

CC(C)CCCN1C(=N)NC[C@@H]1CCCCN1C[C@@H](CC2CCCCC2)N(CCc2cccc(Br)c2)C1=N showed a Selectivity ratio (HEK293) of 10.2.

CCCCCCCN1C(=N)NC[C@@H]1CCCCN1C[C@@H](CC2CCCCC2)N(CCc2cccc(Br)c2)C1=N showed a Selectivity ratio (HEK293) of 7.2.

With CC(C)(C)C1CCC(CN2CCN(CCCC[C@@H]3CNC(=N)N3CCc3cccnc3)C2=N)CC1 (some centres undefined) the Ratio Ki (Rattus norvegicus) was 23, the Ki [1] was 51.9 µM and the IC50 [3] was 2.95 µM. It also gave a Ki [2] of 2.22 µM.

N=C1N(CCCC[C@H]2CN=C(N)N2CCc2cccc(F)c2)C[C@@H](Cc2ccccc2)N1CCc1cccc(Br)c1 showed a Ki [1] of 20.4 µM and a Ki [2] of 1.8 µM.

Compound N=C1N(CCCC[C@H]2CN=C(N)N2CCc2ccc(Cl)c(Cl)c2)C[C@H](Cc2ccc3ccccc3c2)N1CCc1cccc(Br)c1 has a Ki [1] of 76 µM and a Ki [2] of 43.4 µM.

With N=C1NC[C@H](CCCCN2C[C@H](Cc3ccc4ccccc4c3)N(CCc3ccc(Br)cc3)C2=N)N1CCc1ccc(Cl)c(Cl)c1 the Selectivity ratio (HEK293) was -0.1.

CC(C)(C)C1CCC(CN2C(=N)N(CCCC[C@H]3CNC(=N)N3CCc3cccc(F)c3)C[C@H]2Cc2ccccc2)CC1 (some centres undefined) gave a Selectivity ratio (HEK293) of 19, a Ratio Ki (Rattus norvegicus) of 39 and a Ki [1] of 61.7 µM. The IC50 [3] was 26.3 µM and the Ki [2] was 1.59 µM.

CC(C)(C)C1CCC(CN2C(=N)N(CCCC[C@H]3CNC(=N)N3CCc3cccnc3)C[C@H]2Cc2ccccc2)CC1 (some centres undefined) was tested, and the Activity [4] was 0%, the Activity [5] was “inactive” and the Activity [6] was “Active”. For the same compound, the inhibition [7] was “Dose-dependent effect”, the Activity [8] was 38% and the Ki [9] was 9.06 µM. For the same compound, the Selectivity ratio (HEK293) was 20, the Ratio Ki (Rattus norvegicus) was 478 and the Activity [10] was “inactive”. It also gave a Ki [1] of 56.5 µM, an IC50 [3] of 0.514 µM and an Activity [11] of 83%. The inhibition [12] was 50% and the Ki [2] was 0.118 µM.

N=C1N(CCCC[C@H]2CN=C(N)N2CCc2ccc(Cl)c(Cl)c2)C[C@@H](Cc2ccc3ccccc3c2)N1CCc1cccc(Br)c1 gave a Ki [1] of 3 µM and a Ki [2] of 1.9 µM.

With N=C1NC[C@H](CCCCN2C[C@@H](Cc3ccc4ccccc4c3)N(CCc3ccc(Br)cc3)C2=N)N1CCc1ccc(Cl)c(Cl)c1 the Selectivity ratio (HEK293) was 0.6.

CC(C)CCCN1C(=N)NC[C@@H]1CCCCN1C[C@@H](Cc2ccccc2)N(CC2CCC(C(C)(C)C)CC2)C1=N (some centres undefined) was tested, and the Selectivity ratio (HEK293) was 28.5.

CC(C)CCCN1C(N)=NC[C@@H]1CCCCN1C[C@@H](CC2CCCCC2)N(CCc2cccc(Br)c2)C1=N was tested, and the Ki [1] was 37.3 µM and the Ki [2] was 3.3 µM.
